What was measured:
[1] = target: T1, 5-hydroxytryptamine receptor 1A (Rattus norvegicus, UniProt P19327); assay: Binding affinity towards 5-hydroxytryptamine 1A receptor sites in cortical membranes using [3H]8-OH-DPAT as radioligand; type: cell membranes
T1 sequence (P19327 whole entry): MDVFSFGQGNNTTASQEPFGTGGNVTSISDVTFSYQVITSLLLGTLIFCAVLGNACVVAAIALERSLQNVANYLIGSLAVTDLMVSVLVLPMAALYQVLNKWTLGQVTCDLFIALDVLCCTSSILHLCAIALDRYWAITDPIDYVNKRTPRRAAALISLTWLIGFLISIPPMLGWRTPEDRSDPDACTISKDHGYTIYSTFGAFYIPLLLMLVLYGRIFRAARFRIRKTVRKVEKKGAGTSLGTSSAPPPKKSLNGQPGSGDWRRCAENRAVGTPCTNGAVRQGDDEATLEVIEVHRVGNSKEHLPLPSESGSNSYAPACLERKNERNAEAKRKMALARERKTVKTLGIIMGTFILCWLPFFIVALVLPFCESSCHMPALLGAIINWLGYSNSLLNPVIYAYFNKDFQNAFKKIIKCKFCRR

Rattus norvegicus [2] = assay: The effect on the accumulation of 5-HTP in rat brain(striatum), by subcutaneous administration at a dose of 32(umol/kg); type: functional
How it was run: (§1)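 Nonpretreated rats received the test drug sc 60 min before death. The decarboxylase inhibitor NSD 1015 (287 µmol/kg sc) was given 30 min before death. Brain 5-HTP and DOPA in limbic and striatal regions were measured by HPLC with electrochemical detection. Values are means ± SEM, with n = 9 controls and 5–7 per experimental group.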

Rattus norvegicus [3] = assay: The effect on the accumulation of 5-HTP in rat brain(limbic), by subcutaneous administration at a dose of 10(umol/kg); type: functional; how it was run: as §1
[4] = target: T2, Aromatic-L-amino-acid decarboxylase (Homo sapiens) (UniProt P20711); assay: The effect on the accumulation of DOPA in rat brain(limbic), by subcutaneous administration at a dose of 10(umol/kg); type: functional, organism-based; settings: target entry is the homologue from another species; how it was run: as §1
T2 sequence (whole entry): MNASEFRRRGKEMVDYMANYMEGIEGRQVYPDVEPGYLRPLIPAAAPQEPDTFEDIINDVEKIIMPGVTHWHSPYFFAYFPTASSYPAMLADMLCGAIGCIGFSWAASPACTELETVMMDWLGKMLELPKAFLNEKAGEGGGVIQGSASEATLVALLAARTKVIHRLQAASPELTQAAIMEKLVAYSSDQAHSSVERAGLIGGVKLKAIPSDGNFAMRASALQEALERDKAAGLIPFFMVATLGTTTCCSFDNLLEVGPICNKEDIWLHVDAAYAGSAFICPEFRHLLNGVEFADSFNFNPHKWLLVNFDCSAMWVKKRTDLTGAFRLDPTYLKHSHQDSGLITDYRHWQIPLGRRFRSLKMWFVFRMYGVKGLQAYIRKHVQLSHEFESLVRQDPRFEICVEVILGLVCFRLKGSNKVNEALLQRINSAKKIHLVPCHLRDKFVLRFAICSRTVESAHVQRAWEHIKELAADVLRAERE

[5] = target: T2, Aromatic-L-amino-acid decarboxylase (Homo sapiens); assay: The effect on the accumulation of DOPA in rat brain(striatum), by subcutaneous administration at a dose of 10(umol/kg); type: functional, organism-based; settings: target entry is the homologue from another species; how it was run: as §1
Rattus norvegicus [6] = assay: The effect on the accumulation of 5-HTP in rat brain(striatum), by subcutaneous administration at a dose of 0.32(umol/kg); type: functional; how it was run: as §1
Rattus norvegicus [7] = assay: The effect on the accumulation of 5-HTP in rat brain(limbic), by subcutaneous administration at a dose of 0.32(umol/kg); type: functional; how it was run: as §1
[8] = target: T2, Aromatic-L-amino-acid decarboxylase (Homo sapiens); assay: The effect on the accumulation of DOPA in rat brain(limbic), by subcutaneous administration at a dose of 0.32(umol/kg); type: functional, organism-based; settings: target entry is the homologue from another species; how it was run: as §1
[9] = target: T2, Aromatic-L-amino-acid decarboxylase (Homo sapiens); assay: The effect on the accumulation of DOPA in rat brain(striatum), by subcutaneous administration at a dose of 0.32(umol/kg); type: functional, organism-based; settings: target entry is the homologue from another species; how it was run: as §1
Rattus norvegicus [10] = assay: The effect on the accumulation of 5-HTP in rat brain(striatum), by subcutaneous administration at a dose of 10(umol/kg); type: functional; how it was run: as §1

CCCN(CCC)[C@H]1CCc2c(F)ccc(O)c2C1
Ki [1]: 52 nM | Potencymean (Rattus norvegicus [2]): 91.4 ng/g | Potencymean (Rattus norvegicus [3]): 152 ng/g | Potencymean [4]: 324 ng/g | Potencymean [5]: < 682 ng/g

CCCN(CCC)[C@@H]1CCc2cccc(O)c2C1
Potencymean (Rattus norvegicus [6]): <53.3 ng/g | Potencymean (Rattus norvegicus [7]): <103 ng/g | Potencymean [8]: 371 ng/g | Potencymean [9]: 909 ng/g

CCCN(CCC)[C@@H]1CCc2c(F)ccc(O)c2C1
Ki [1]: 6.1 nM | Potencymean (Rattus norvegicus [3]): <86.5 ng/g | Potencymean [4]: 398 ng/g | Potencymean [5]: 1190 ng/g | Potencymean (Rattus norvegicus [10]): <59.7 ng/g
